Data taken from article PMC4261236 (Journal of Medicinal Chemistry, 2014).

Legend:
[1] = test system: sstr2-transfected HCT116 tumor-bearing mice; experiment: Small animal PET/CT imaging; format: in vivo; settings: 2 h p.i.; for tumor SUV: PET/CT; for tumor SUV, blocked: unlabeled Y3-TATE co-injected to block
[2] = test system: sstr2-transfected HCT116 tumor-bearing female nu/nu mice; experiment: Biodistribution in tumor-bearing mice; format: in vivo; settings: for blood clearance (in words): 1 to 4 h p.i.; for tumor uptake blocked by co-injected Y3-TATE: 4 h p.i., 20 μg Y3-TATE co-injected
[3] = Biodistribution in tumor-bearing mice; format: in vivo; settings: mouse, liver, intravenous, 1.85 MBq
[4] = test system: sstr2-transfected HCT116 cells; experiment: Cell internalization assay; format: cell-based, Human; settings: for maximum internalized tracer: after 2 h at 37 °C, 4 nM tracer
Summary of the method: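 sstr2-transfected HCT116 cells (Iscove's, 10% FBS, 1 mM Zeocin) in 12-well plates with 64Cu-labelled tracer at 4 nM final (labelled at >98% yield, used without purification). Surface-bound and internalized activity gamma-counted at 15, 30, 60, 120 and 240 min. Nonspecific binding from 1000-fold excess Y3-TATE. Values normalized to added activity and to BCA protein (%ID/mg).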

Molecule: C[C@@H](O)[C@H](NC(=O)[C@@H]1CSSC[C@H](NC(=O)[C@@H](Cc2ccccc2)NC(=O)CCCCCn2nnc3c2-c2ccccc2N(C(=O)CCNC(=O)CN2CCCN4CCN(CCCN(CP(=O)(O)O)CC4)CC2)Cc2ccccc2-3)C(=O)N[C@@H](Cc2ccc(O)cc2)C(=O)N[C@H](Cc2c[nH]c3ccccc23)C(=O)N[C@@H](CCCCN)C(=O)N[C@@H]([C@@H](C)O)C(=O)N1)C(=O)O (single isomer, unassigned) [^64Cu-AP-1, ^64Cu-CB-TE1A1P–DBCO–Y3-TATE, metal not drawn]
- tumor SUV [1]: 4.6 ± 0.8
- tumor SUV, blocked [1]: 0.47 ± 0.18
- blood clearance (in words) [2]: significantly slower than the blood clearance of ^64Cu-1A1P
- liver uptake (in words) ([2]; 1 h p.i.): significantly higher than that of ^64Cu-KP-1 and ^64Cu-1A1P
- tumor uptake blocked by co-injected Y3-TATE [2]: 63%
- tissue uptake at 24 h [3]: < 1 %ID/g
- maximum internalized tracer [4]: 45 ± 3 %ID/mg

Molecule: C[C@@H](O)[C@H](NC(=O)[C@@H]1CSSC[C@H](NC(=O)[C@@H](Cc2ccccc2)NC(=O)CCCCCn2nnc3c2-c2ccccc2N(C(=O)CCNC(=O)CN2CCCN4CCN(CCCN(CP(=O)(O)O)CC4)CC2)Cc2ccccc2-3)C(=O)N[C@@H](Cc2ccc(O)cc2)C(=O)N[C@H](Cc2c[nH]c3ccccc23)C(=O)N[C@@H](CCCCN)C(=O)N[C@@H]([C@@H](C)O)C(=O)N1)C(=O)O (single isomer, unassigned) [^64Cu-AP-2, ^64Cu-CB-TE1A1P–DBCO–Y3-TATE, metal not drawn]
- maximum internalized tracer [4]: 73 ± 7 %ID/mg

Molecule: C[C@@H](O)[C@H](NC(=O)[C@@H]1CSSC[C@H](NC(=O)[C@@H](Cc2ccccc2)NC(=O)CCCCCn2nnc3c2-c2ccccc2N(C(=O)CCNC(=O)CN2CCCN4CCN(CCCN(CP(=O)(O)O)CC4)CC2)Cc2ccccc2-3)C(=O)N[C@@H](Cc2ccc(O)cc2)C(=O)N[C@H](Cc2c[nH]c3ccccc23)C(=O)N[C@@H](CCCCN)C(=O)N[C@@H]([C@@H](C)O)C(=O)N1)C(=O)O (single isomer, unassigned) [^64Cu-AP-3, ^64Cu-CB-TE1A1P–DBCO–Y3-TATE, metal not drawn]
- internalization (in words) ([4]; 37 °C, up to 4 h): slower internalization which was not saturated after 4 h

Molecule: C[C@@H](O)[C@H](NC(=O)[C@@H]1CSSC[C@H](NC(=O)[C@@H](Cc2ccccc2)NC(=O)CCCCCn2nnc3c2-c2ccccc2N(C(=O)CCNC(=O)CCOCCOCCOCCOCCOCCC(=O)NCCCCC(C(=O)O)N2CCCN4CCN(CCCN(CP(=O)(O)O)CC4)CC2)Cc2ccccc2-3)C(=O)N[C@@H](Cc2ccc(O)cc2)C(=O)N[C@H](Cc2c[nH]c3ccccc23)C(=O)N[C@@H](CCCCN)C(=O)N[C@@H]([C@@H](C)O)C(=O)N1)C(=O)O (some centres unmarked) [^64Cu-KP-1, ^64Cu-CB-TE1K1P–PEG4–DBCO–Y3-TATE, metal not drawn]
- tumor SUV [1]: 3.2 ± 0.2
- tumor SUV, blocked [1]: 0.21 ± 0.06
- blood clearance (in words) [2]: significantly slower than the blood clearance of ^64Cu-1A1P
- liver uptake (in words) ([2]; 4 and 24 h p.i.): lower uptake in the liver than ^64Cu-AP-1 and ^64Cu-1A1P
- tumor uptake blocked by co-injected Y3-TATE [2]: 84%
- tissue uptake at 24 h [3]: < 1 %ID/g

Molecule: ^64Cu-CB-TE1A1P–Y3-TATE [^64Cu-1A1P]
- tumor SUV [1]: 2.8 ± 0.4
- tumor SUV, blocked [1]: 0.19 ± 0.02
- tumor-to-blood ratio (in words) ([2]; 1, 4 and 24 h p.i.): significantly higher than both ^64Cu-AP-1 and ^64Cu-KP-1 at all time points
- tumor uptake (in words) ([2]; 4 and 24 h p.i.): significantly higher tumor uptake than ^64Cu-KP-1 and ^64Cu-AP-1
- tumor uptake blocked by co-injected Y3-TATE [2]: 95%
